In ChEMBL document CHEMBL4052646, “Synthesis of nοvel artemisinin dimers with polyamine linkers and evaluation of their potential as anticancer agents” (Bioorg Med Chem, 2017):
The source made the active and inactive calls. The rule behind the calls is not given here.

Tests used:
[1] = system: MCF7; experiment: Induction of necrosis in human MCF7 cells at 10 uM after 48 hrs by Annexin V-FITC/PI staining based flow cytometry; assay type: functional, cell-based
[2] = system: MCF7; experiment: Cytotoxicity against human MCF7 cells assessed as reduction in cell number at 10 uM after 48 hrs by MTT assay; assay type: functional
How it was run: (§1)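 Cells seeded at 10×10^3 (MCF7) or 15×10^3 (HUVEC, primary from umbilical cords, passages 2-3) per well, exposed to agents at different concentrations up to 10 µM for 48 h. MTT added at 1/10 medium volume, 2 h at 37°C, formazan dissolved in acidified isopropanol, absorbance read at 490 nm. Confirmed by haemocytometer counts. IC50 and maximal percent decrease interpolated from graphs. Mean ± S.E.M. versus untreated cells.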

[3] = system: MCF7; experiment: Decrease in pleiotrophin secretion in conditioned media of human MCF7 cells at 10 uM after 24 hrs by Western blot analysis; assay type: functional, cell-based
How it was run: (§2)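 MCF7 cells treated with 10 µM agent for 24 h. PTN in the whole conditioned medium was captured on heparin-Sepharose for 16 h at 4°C and eluted in reducing Laemmli buffer. Lysates were run in parallel. Blots were probed with mouse anti-PTN (1:1,000), normalised to β-actin, and quantified by densitometry as percent of untreated (n=3).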

[4] = system: MCF7; experiment: Induction of ROS production in human MCF7 cells after 4 to 6 hrs by carboxy-H2DCFDA dye based fluorescence assay; assay type: functional, cell-based
How it was run: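 MCF7 cells seeded at 15×10^3/well, exposed to agents 24 h later for 4 h. After PBS washes, cells loaded with 50 µM carboxy-H2DCFDA for 15 min in the dark. Fluorescence read at excitation 492–495 nm and emission 517–527 nm.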

[5] = system: MCF7; experiment: Induction of apoptosis in human MCF7 cells at 10 uM after 48 hrs by Annexin V-FITC/PI staining based flow cytometry; assay type: functional, cell-based
[6] = system: HUVEC; experiment: Cytotoxicity against HUVEC assessed as reduction in cell number at 10 uM after 48 hrs by MTT assay; assay type: functional, Homo sapiens; how it was run: as §1
[7] = system: MCF7; experiment: Cytotoxicity against human MCF7 cells assessed as reduction in cell number after 48 hrs by MTT assay; assay type: functional, cell-based; details: for IC50: MCF7, 48 h; how it was run: as §1
[8] = system: HUVEC; experiment: Cytotoxicity against HUVEC assessed as reduction in cell number after 48 hrs by MTT assay; assay type: functional, cell-based; details: Homo sapiens; how it was run: as §1
[9] = system: MCF7; experiment: Decrease in pleiotrophin protein expression in human MCF7 cell lysate at 10 uM after 24 hrs by Western blot analysis; assay type: functional, cell-based; how it was run: as §2
[10] = system: Chorioallantoic membrane; experiment: In vivo antiangiogenic activity in Leghorn chicken embryo chorioallantoic membrane assessed as decrease in total vessel length at 10 nmol/egg after 48 hrs relative to control; assay type: functional, Gallus gallus; parameters: scale not given: the % may be the effect or the level left
How it was run: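 Windows opened in fertilized Leghorn eggs on day 4. On day 9, agent in 20 µl PBS applied to 1 cm² of CAM inside a plastic ring. After 48 h at 37°C, CAMs fixed in situ, excised and air-dried. Total vessel length measured by image analysis as percent change versus control. At least three experiments, 10–20 eggs per point.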

[11] = system: MCF7; experiment: Cytotoxicity against human MCF7 cells assessed as reduction in cell number at 10 uM cotreated with spermidine after 48 hrs by MTT assay; assay type: functional, cell-based
How it was run: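 MCF7 cells given the conjugate, the unconjugated artemisinin derivative, spermidine, or the derivative plus spermidine, each at 10 µM, for 48 h. Cell number measured by MTT at 490 nm after formazan solubilisation in acidified isopropanol. Reported as mean ± S.E.M. relative to untreated cells.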

Row | Structure (SMILES) | Activity [1] | Efficacy [2] [%] | Activity [3] | Activity [4] | Activity [5] | Efficacy [6] [%] | Activity [7] | IC50 [7] [nM] | IC50 [8] [nM] | Activity [9] | Activity [10] [%] | Activity [11]
1 | C[C@@H]1CC[C@H]2[C@@H](C)C(=O)N(CCOCCOC(=O)NCCCCNC(=O)OCCOCCN3C(=O)[C@H](C)[C@@H]4CC[C@@H](C)[C@@H]5CC[C@@]6(C)OO[C@]54[C@H]3O6)[C@@H]3O[C@@]4(C)CC[C@@H]1[C@@]23OO4 | inactive | 52 | Active | Active | inactive | 23 | Dose-dependent effect | 999 | 2300 | Active | – | –
2 | COC(=O)N(CCCCN(CCCNC(=O)OCCC[C@H]1O[C@@H]2O[C@@]3(C)CC[C@H]4[C@H](C)CC[C@@H]([C@H]1C)[C@@]24OO3)C(=O)OC)CCCNC(=O)OCCC[C@H]1O[C@@H]2O[C@@]3(C)CC[C@H]4[C@H](C)CC[C@@H]([C@H]1C)[C@@]24OO3 | inactive | 70 | Active | Active | inactive | 27 | Dose-dependent effect | 1000 | 7500 | Active | 22 | –
3 | C[C@H]1[C@@H](CCCO)O[C@@H]2O[C@]3(C)CC[C@H]4[C@H](C)CC[C@@H]1[C@@]24OO3 | – | – | – | – | – | – | – | – | – | – | – | inactive
4 | C[C@H]1[C@@H](CCCOC(=O)NCCCCNC(=O)OCCC[C@H]2O[C@@H]3O[C@@]4(C)CC[C@H]5[C@H](C)CC[C@@H]([C@H]2C)[C@@]35OO4)O[C@@H]2O[C@@]3(C)CC[C@H]4[C@H](C)CC[C@@H]1[C@@]24OO3 | inactive | 61 | Active | Active | inactive | 27 | Dose-dependent effect | 1000 | 3600 | Active | 14.3 | –
5 | C[C@H]1[C@@H](O)O[C@@H]2O[C@@]3(C)CC[C@H]4[C@H](C)CC[C@@H]1[C@@]24OO3 [ARTENIMOL] | – | – | – | – | – | 28 | – | – | 1400 | – | 2.8 | –
6 | COC(=O)N(CCCCNC(=O)OCCOCCO[C@H]1O[C@@H]2O[C@@]3(C)CC[C@H]4[C@H](C)CC[C@@H]([C@H]1C)[C@@]24OO3)CCCNC(=O)OCCOCCO[C@H]1O[C@@H]2O[C@@]3(C)CC[C@H]4[C@H](C)CC[C@@H]([C@H]1C)[C@@]24OO3 | – | 11.2 | – | – | – | – | – | – | – | – | – | –
7 | C[C@H]1[C@@H](OCCOCCOC(=O)NCCCCNC(=O)OCCOCCO[C@H]2O[C@@H]3O[C@@]4(C)CC[C@H]5[C@H](C)CC[C@@H]([C@H]2C)[C@@]35OO4)O[C@@H]2O[C@@]3(C)CC[C@H]4[C@H](C)CC[C@@H]1[C@@]24OO3 | – | 50 | – | – | – | – | Dose-dependent effect | 1000 | – | – | – | –
8 | C[C@@H]1CC[C@H]2[C@@H](C)C(=O)O[C@@H]3O[C@@]4(C)CC[C@@H]1[C@]32OO4 [ARTEMISININ] | inactive | 14 | Active | Active | inactive | 22 | Dose-dependent effect | – | 1100 | Active | 6.3 | –
9 | COC(=O)N(CCCCN(CCCNC(=O)OCCOCCN1C(=O)[C@H](C)[C@@H]2CC[C@@H](C)[C@@H]3CC[C@@]4(C)OO[C@]32[C@H]1O4)C(=O)OC)CCCNC(=O)OCCOCCN1C(=O)[C@H](C)[C@@H]2CC[C@@H](C)[C@@H]3CC[C@@]4(C)OO[C@]32[C@H]1O4 | – | 48 | – | – | – | – | Dose-dependent effect | 1000 | – | – | – | –
10 | COC(=O)N(CCCCNC(=O)OCCOCCN1C(=O)[C@H](C)[C@@H]2CC[C@@H](C)[C@@H]3CC[C@@]4(C)OO[C@]32[C@H]1O4)CCCNC(=O)OCCOCCN1C(=O)[C@H](C)[C@@H]2CC[C@@H](C)[C@@H]3CC[C@@]4(C)OO[C@]32[C@H]1O4 | – | 39 | – | – | – | – | Dose-dependent effect | 999 | – | – | – | –
11 | COC(=O)N(CCCCN(CCCNC(=O)OCCOCCO[C@H]1O[C@@H]2O[C@@]3(C)CC[C@H]4[C@H](C)CC[C@@H]([C@H]1C)[C@@]24OO3)C(=O)OC)CCCNC(=O)OCCOCCO[C@H]1O[C@@H]2O[C@@]3(C)CC[C@H]4[C@H](C)CC[C@@H]([C@H]1C)[C@@]24OO3 | – | 64 | – | – | – | – | Dose-dependent effect | 1000 | – | – | – | –
12 | COC(=O)N(CCCCNC(=O)OCCC[C@H]1O[C@@H]2O[C@@]3(C)CC[C@H]4[C@H](C)CC[C@@H]([C@H]1C)[C@@]24OO3)CCCNC(=O)OCCC[C@H]1O[C@@H]2O[C@@]3(C)CC[C@H]4[C@H](C)CC[C@@H]([C@H]1C)[C@@]24OO3 | inactive | 76 | Active | inactive | inactive | 35 | Dose-dependent effect | 1000 | 1200 | Active | 12 | –
